Results on five molecules are retold here after publication PMC4550695 (mBio, 2015).

Series [1] concerns P. aeruginosa MPAO1. The series is described as follows: Biofilm formation under static conditions, P. aeruginosa MPAO1. The series is classed as cell-based, Pseudomonas aeruginosa. The conditions noted are these: isatin 10^−5 M alone, 24 h. Put shortly: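 Uses a GFP-plasmid (pSMC2.1) strain; overnight preculture at 37°C diluted into LB with 400 µg/ml kanamycin. Test compound added at 2 h of subculture from DMSO/water (5/95) stock, final DMSO under 0.2%, DMSO-matched controls. After 3 h more, cells pelleted, resuspended in 0.9% NaCl at OD600 0.1, 2 h static attachment on glass slides, then LB 24 h static at 37°C. PBS-rinsed, heat fixed, CLSM/COMSTAT.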

In series [2] the target is T1, P. aeruginosa AmiC (Pseudomonas aeruginosa, UniProt P27017). As to the kind of experiment: Microscale thermophoresis binding to recombinant AmiC. The conditions noted are these: for affinity for / interaction with AmiC, in words: MST, pH 7.5, 25°C. The method in brief:
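His-tagged codon-optimised AmiC expressed in E. coli Rosetta2(DE3), purified by IMAC and gel filtration, RED-NHS labelled or unlabelled depending on ligand. AmiC at 50 nM final, mixed with 1:1 serial ligand dilutions in 50 mM Tris-HCl pH 7.5, 150 mM NaCl, 10 mM MgCl2, 0.05% Tween 20. After 5 min incubation, read at 25°C (laser 5/30/5 s); three independent pipettings; KD fitted by mass-action equation.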
For orientation: Microscale thermophoresis detects binding through changes in fluorescence in a small temperature gradient.

For series [3] the following is noted: endogenous, usual order; ref [52]; cited from earlier work.
The subject of series [4] is membrane of P. aeruginosa. The conditions noted are these: inducing increased virulence; ref [14]; cited from earlier work.
For series [5], the target named is T1, P. aeruginosa AmiC. The conditions noted are these: ref [36]; cited from earlier work.
Series [6] relates to P. aeruginosa PA14. The series is described as follows: Biofilm formation under dynamic conditions, P. aeruginosa PA14 wild type. The series is classed as cell-based, Pseudomonas aeruginosa. The conditions noted are these: 24 h.
The subject of series [7] is ami operon of P. aeruginosa. The series is described as follows: qRT-PCR of ami operon mRNA. The conditions noted are these: BNP 10^−6 M; data not shown. The series is classed as cell-based, Pseudomonas aeruginosa.
In series [8] the test system is PA14 ΔamiC strain. As to the kind of experiment: Biofilm formation under dynamic conditions, PA14 ΔamiC strain. The series is classed as cell-based, Pseudomonas aeruginosa. The conditions noted are these: BNP 10^−7 M, 24 h, P < 0.05, eight samples from three experiments.
For series [9], the system named is P. aeruginosa cAMP. The conditions noted are these: ref [17]; cited from earlier work.
For series [10], the system named is Caenorhabditis elegans. The conditions noted are these: ref [16]; cited from earlier work.
In series [11] the test system is NPR-C receptor. The conditions noted are these: mammalian cells; ref [25]; cited from earlier work.
Series [12] relates to NPR-A receptor. The conditions noted are these: mammalian cells; ref [25]; cited from earlier work.

The Kd is the free concentration of one partner at which half of the binding sites on the other are occupied at equilibrium, for simple one-to-one binding.

T1 sequence (P27017 whole entry): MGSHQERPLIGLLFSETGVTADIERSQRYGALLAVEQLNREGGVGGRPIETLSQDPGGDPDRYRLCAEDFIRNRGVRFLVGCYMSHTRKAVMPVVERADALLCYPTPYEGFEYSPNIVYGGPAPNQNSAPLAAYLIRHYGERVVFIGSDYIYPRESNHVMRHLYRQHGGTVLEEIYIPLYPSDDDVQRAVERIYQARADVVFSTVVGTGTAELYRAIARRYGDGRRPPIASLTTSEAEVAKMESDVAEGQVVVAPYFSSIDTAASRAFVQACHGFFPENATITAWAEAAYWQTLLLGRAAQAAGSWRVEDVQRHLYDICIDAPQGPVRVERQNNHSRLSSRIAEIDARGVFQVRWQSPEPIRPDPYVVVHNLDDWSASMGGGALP

Turning to `O=C1Nc2ccccc2C1=O` [isatin, indole-2,3-dione], the “effect of isatin alone on organization of the biofilm” value in series [1] was “more irregular, with the presence of large water channels”. The “effect of isatin alone on biomass and thickness of the biofilm” value in series [1] (two independent experiments) is “limited and nonsignificant increase”. For the same molecule, the equilibrium dissociation constant (Kd) in [2] is 600 ± 200 µM. Moreover, the “normal blood isatin concentration” value in series [3] is reported as 0.3 to 1.3 µM.

Turning to dynorphin, in series [4], the “crossing of the membrane of P. aeruginosa” value was “able to freely cross the membrane”.

As for `CC(N)=O` [acetamide], the “effect of acetamide on ami operon transcription via AmiC” value in series [5] is “triggering the transcription of the whole ami operon”.

Consider brain natriuretic peptide [BNP], for which the “change of biofilm average thickness” value in series [6] (10^−6 M, PA14, dynamic (flow cell), LB, 37°C, vs control, P < 0.001) was −76.0 ± 4.8%. Further, in [6] (10^−6 M, PA14, dynamic (flow cell), LB, 37°C, vs control, P < 0.001, CNP: ten samples from six experiments, BNP: six samples from two experiments), the “change of biofilm volume” value is on record as −80.3% ± 4.4%. In addition, the “number and mean size of mushroom-like structures in the biofilm” value in [6] (10^−6 M, PA14, dynamic, confocal microscopy) was “reduction of the number and mean size of mushroom-like structures”. Besides, in series [6] (BNP 10^−7 M, PA14 wild type, dynamic, P < 0.001, nine samples from three experiments), the “change of biofilm formation” value is recorded as −75.1% ± 9.9%. For the same molecule, the “whole ami operon transcriptional activity” value in series [7] is on record as “no significant effect”. In addition, the “affinity for / interaction with AmiC, in words” value in [2] is “no affinity for AmiC”. Moreover, the “change of biofilm formation in ΔamiC mutant” value in series [8] is recorded as −70.8% ± 12.1%. Also, in [9], the “intrabacterial cAMP” value is listed as “did not modify intrabacterial cAMP levels”. The “effect on P. aeruginosa virulence for Caenorhabditis elegans” value in series [10] is “without effect”. The “affinity for NPR-C” value in [11] is given as “weak affinity”. Also, the “affinity for NPR-A” value in [12] was “strongly binds”.

B1: osteocrin: specific NPR-C agonist, synthesized by J. Leprince (peptide, UniProt P61366 28-133, looked up)
Osteocrin: VDVTTTEAFDSGVIDVQSTPTVREEKSATDLTAKLLLLDELVSLENDVIETKKKRSFSGFGSPLDRLSAGSVDHKGKQRKVVDHPKRRFGIPMDRIGRNRLSNSRG
modifications: Osteocrin
As to B1, in series [2], the “affinity for / interaction with AmiC, in words” value is “very strong interaction”.
